Screens as filed in PubChem.
Furin inh = inhibitors of human furin; P09958; purified furin, fluorogenic substrate cleavage; inhibition, % at 20 µM or 30 µM; 0.061% of 220,000 active; AID 463115; in the data active means inhibition above about 25%
KLK5 inh = blocks human kallikrein 5 protease activity; Q9Y337; recombinant hK5, fluorogenic AMC substrate cleavage; inhibition, % at 5 µM; 0.59% of 210,000 active;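 active means inhibition of 40% or more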;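 further: 0% = enzyme controls without compound and 100% = no-enzyme blanks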
FXIa inh = inhibitors of human coagulation factor XIa; 0.14% of 220,000 active; inhibition, % at 5 µM; purified FXIa, Boc-Glu-Ala-Arg-AMC fluorogenic substrate;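 active means inhibition of at least 40%; inactive means inhibition below 40%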;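 further: fluorescence of freed AMC excited at 355 nm; 0% = enzyme without compound and 100% = no enzyme blank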
FXIIa inh = inhibitors of human coagulation factor XIIa; purified FXIIa, Boc-QGR-AMC fluorogenic substrate, 2 h; inhibition, % at 5 µM; 0.3% of 220,000 active; AID 800; in the data active means inhibition above about 40%;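 further: 0% = enzyme with no compound and 100% = blank without enzyme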
Target sequence (P00748 20-372 limits assumed): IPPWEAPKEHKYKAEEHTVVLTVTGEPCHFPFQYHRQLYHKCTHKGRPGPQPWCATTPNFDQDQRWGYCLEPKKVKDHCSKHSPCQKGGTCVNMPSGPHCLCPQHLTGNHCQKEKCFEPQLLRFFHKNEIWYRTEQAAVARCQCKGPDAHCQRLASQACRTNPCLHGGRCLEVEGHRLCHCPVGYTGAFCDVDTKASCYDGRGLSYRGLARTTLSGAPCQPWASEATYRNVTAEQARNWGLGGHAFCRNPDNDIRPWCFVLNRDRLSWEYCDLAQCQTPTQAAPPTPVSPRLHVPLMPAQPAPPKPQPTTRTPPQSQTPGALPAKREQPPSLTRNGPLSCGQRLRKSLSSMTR
Target sequence (P00748 373-615 limits assumed): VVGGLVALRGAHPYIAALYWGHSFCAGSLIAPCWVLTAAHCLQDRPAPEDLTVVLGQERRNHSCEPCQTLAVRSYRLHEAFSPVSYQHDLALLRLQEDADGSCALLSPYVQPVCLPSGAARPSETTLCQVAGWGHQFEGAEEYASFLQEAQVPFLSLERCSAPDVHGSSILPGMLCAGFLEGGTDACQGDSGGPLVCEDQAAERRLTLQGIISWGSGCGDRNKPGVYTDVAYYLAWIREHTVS
Calpain2 inh = blocks pig calpain II enzyme activity; inhibition, % at 16 µM; purified calpain II, fluorogenic peptide substrate, 30 min; 0.37% of 220,000 active; AID 1236;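 active means inhibition above about 50%, limit read from the data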
thrombin 1536 = thrombin (human) inhibition. alpha-thrombin, Boc-VPR-AMC fluorogenic substrate cleavage. 0.26% of 220,000 active. P00734. inhibition, % at 5 µM;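 active means inhibition at or above 40%; inactive means inhibition below 40%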;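 further: 0% = enzyme with no compound and 100% = wells without enzyme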
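signal = AMC fluorescence, 355/460 nm | material = human alpha-thrombin enzyme | control set = enzyme without compound as high, wells lacking enzyme as low | times = reaction at room temperature | read-out basis = percent inhibition scaled between no-compound controls and no-enzyme blanks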
Starred values were filed as active, the others as inactive; i = inactive; x = no result shown. Compounds with a hit are over-represented: about 1.4% of the library has one in this group of screens.

SMILES	Furin inh	KLK5 inh	FXIa inh	FXIIa inh	Calpain2 inh	thrombin 1536
Fc1ccccc1COc1ccc(Br)cc1CNCc1ccncc1	-16	-28	-2	-2	57*	-9
Cn1cccc1/C=C1\SC(=O)N(CC(=O)Nc2ccc(Cl)cc2)C1=O	-15	-21	2	13	10	4
Cn1ncc(Cl)c1C(=O)Nc1cccc(Cl)c1	30*	-12	18	31	-9	0
CC(=O)N1c2ccccc2N2C(c3c(C)c(C)cc(C)c3C)=NON12	-13	-4	0	6	9	47*
N/C(=N\OC(=O)c1cccc(Cl)c1)c1cccnc1	-13	-1	-2	13	0	47*
CC1CCN(CC(=O)N2CC(=O)Nc3ccccc32)CC1	-14	-14	-2	2	-2	7
Cc1nn(-c2ccc(F)cc2)c2sc(C(=O)N3CCCCCC3)cc12	-15	-2	-2	3	50*	-2
Cc1ccc(-c2nc(NCc3ccco3)n(S(C)(=O)=O)n2)cc1	-17	-11	-3	5	-17	3
COc1ccc(OC)c(S(=O)(=O)N2CCCCCC2)c1	-18	-20	6	9	9	4
CC(C)Cn1c(N)c(C(=O)COC(=O)c2c(F)cccc2F)c(=O)n(C)c1=O	-21	-5	-10	2	17	-14
CSc1nsc(/C=C/Nc2ccc(O)cc2C)c1C#N	-14	-3	-2	8	15	-7
O=C(/C=C/c1cccnc1)/C=C/c1cccnc1	-12	-8	-6	7	6	-6
CCOC(=O)CSc1nnc(-c2ccc(OC)cc2)n1CC	-18	78*	19	26	12	38
COCCCn1cc(C(=O)c2ccccc2OCC(=O)Nc2cccc(F)c2)cc(C#N)c1=O	-23	-4	-6	2	-38	10
COc1ccc(/C=C/C(=O)OCC(=O)Nc2c(C)cccc2C)cc1	-23	19	3	8	-34	3
COC(/C=C/Nc1ccc(Br)cc1)=C(C#N)C#N	-13	49*	2	17	5	38
COCCCn1c(-c2ccc(Cl)cc2)n[nH]c1=S	-14	-7	0	23	-29	4
CCc1ccc(N(C(C)=O)c2nc(CCl)cs2)cc1	-4	88*	30	24	13	12
COCCN(CCOC)S(=O)(=O)c1ccc(Cl)nc1	-6	-4	1	5	-22	-6
Cc1c(C(=O)NCc2cccnc2)sc2nc(-c3ccc(F)cc3)cn12	-28	-5	-2	9	78*	-8
COc1ccc(N/C(=N\c2nc(C)cc(C)n2)NC(C)=O)cc1OC	-24	-5	1	13	-33	50*
C/C(=N\Nc1ccccn1)c1ccc(OC(F)F)cc1	-20	x	0	5	-9	-4
Cc1ccc(S(=O)(=O)N2CCCCC2)cc1NC(=O)COC(=O)c1ccc2c(c1)OCO2	-34	-3	10	17	56*	3
COc1ccc(C(=O)Nc2cccc(NC(C)=O)c2)cc1OC	-14	0	7	14	-19	2
Cc1cc(C(F)(F)F)c(C#N)c(SCC(=O)NC(C)(C)C)n1	-12	42*	16	36	24	8
SMILES	Furin inh	KLK5 inh	FXIa inh	FXIIa inh	Calpain2 inh	thrombin 1536
COc1cccc(Nc2nc3ccccc3n3cnnc23)c1	-4	64*	2	17	-17	2
O=S(=O)([N-]c1nc2ccccc2nc1-n1cc[n+](Cc2ccccc2)c1)c1ccc(Cl)cc1	-3	28	60*	58*	-86	16
Cc1ccc(NS(=O)(=O)c2cc(C(=O)NCCSc3ccc(C)cc3)ccc2C)cc1	-9	-10	17	24	17	3
O=C(O)C1=C(C(=O)N2CCN(C(=O)c3ccco3)CC2)CCCC1	-4	-17	2	20	-44	3
CCCCCCCCOC(=O)C1=C(C)Nc2nnnn2C1c1cccs1 (stereo unspecified)	-5	-7	2	16	50*	1
O=C(CBr)N1CCc2ccccc2C(c2ccccc2)C1 (stereo unspecified)	-14	4	2	10	-12	-1
O=C(c1ccccc1)c1coc2ccc(O)c(CN3CCOCC3)c12	-17	-26	-13	6	-17	-4
CCCCc1nc2ccccc2c(NC(=O)CNC(C)(C)C)c1CCC	-14	38	6	14	8	42*
O=c1c2[nH]c3cccc(Cl)c3c2ncn1CC1CCCO1 (stereo unspecified)	-15	1	2	11	-25	2
COc1cccc2cc(C(=O)N3CCN(C45CC6CC(CC(C6)C4)C5)CC3)c(=O)oc12	-22	65*	12	18	-64	19
CCCCCOC(=O)Nc1nnc(CCCCC)s1	-5	-21	4	47*	-19	-8
N=C(N)c1ccc(OCCCCCOc2ccc(C(=N)N)cc2)cc1	-16	-1	10	46*	4	25
CCC(C)(C(=O)NC1CCCCC1)N(Cc1ccco1)C(=O)c1ccccn1 (stereo unspecified)	-14	-22	20	54*	30	2
Cc1cc(C)cc(NC(=O)c2ccc([N+](=O)[O-])o2)c1	-4	30	70*	32	27	24
CCc1nccn1C(=O)c1cnn2c(C(F)F)cc(-c3ccc(C)cc3)nc12	-12	-24	-2	3	i	77*
O=C(Nc1ccc(F)cc1F)c1ccc(-n2cncn2)nc1	-20	-5	-3	6	37	44*
C/C(=N\NS(=O)(=O)c1ccc(Cl)c([N+](=O)[O-])c1)c1cc2ccccc2o1	-18	1	-7	1	-20	-1
Cc1nc2c3ccccc3nc(NNC(=O)CCC(=O)NC3CCCC3)n2n1	-20	50*	-3	9	-23	5
O=C(CCCN1C(=O)/C(=C/c2ccccc2Cl)SC1=S)NNC(=O)c1ccc(Cl)cc1Cl	-14	-2	-3	1	52*	-6
COC(=O)c1ccccc1NC(=O)N1CCN(c2ccc(F)cc2)CC1	1	-5	-5	3	51*	-6
Cc1sc2nc(N)sc2c1C	-6	63*	1	10	10	-5
CS(=O)(=O)Nc1ccc2c3c(cccc13)CC2	-11	x	x	x	x	x
